In ChEMBL document CHEMBL1154752, “Discovery of a new and efficient small molecule for neuronal differentiation from mesenchymal stem cell” (J Med Chem, 2009) one finds Activity data, which are given here for six molecules.

Calls of active or inactive are those of the source. No cut-off for these calls is given here. Bounds are passed on as bounds.

Data set [1] concerns Mesenchymal stem cell. The data set can be described thus: Induction of neuronal differentiation in Fisher rat mesenchymal stem cells assessed as increase in beta-3 tubulin expression after 2 days. The class given is functional, cell-based. Put shortly:
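Rat bone marrow MSCs given 20 μM for 2 days, with 50 ng/mL NGF as comparator. β-III tubulin detected by Western blot and by immunocytochemistry with anti-β-III tubulin plus DAPI counterstain. More than three independent repeats.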

Data set [2] relates to Mesenchymal stem cell. The data set can be described thus: Induction of neuronal differentiation in Fisher rat mesenchymal stem cells assessed as induction of Chrm4 gene expression by DNA microarray. It counts as functional, cell-based.
The subject of data set [3] is Mesenchymal stem cell. The experiment in a line: Induction of neuronal differentiation in Fisher rat mesenchymal stem cells assessed as induction of Chrna2 gene expression by DNA microarray. The class given is functional, cell-based.
Data set [4] deals with PC-12. The experiment in a line: Induction of neuronal differentiation in rat PC12 cells assessed as increase in beta-3 tubulin expression after 48 hrs. It counts as functional, cell-based.
The nature of data set [5]: Induction of neuronal differentiation in Fisher rat mesenchymal stem cells at 20 uM after 2 days by Nissl staining. The class given is functional, Mesenchymal stem cell. Put shortly:
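Bone marrow MSCs held at 20 μM for 2 days, then Nissl stained. Differentiation estimated by counting cells. Each experiment repeated independently more than three times.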

The test system of data set [6] is Mesenchymal stem cell. The data set can be described thus: Induction of neuronal differentiation in Fisher rat mesenchymal stem cells assessed as change in cell morphology at 20 uM after 2 days. The class given is functional, cell-based. Put shortly:
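Bone marrow MSCs treated at 20 μM for 2 days. Morphology inspected by immunocytochemistry with anti-β-III tubulin and DAPI staining.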

Data set [7] relates to Mesenchymal stem cell. The experiment in a line: Induction of neuronal differentiation in Fisher rat mesenchymal stem cells assessed as induction of potassium current at 20 uM after 2 days by patch clamp method. It counts as functional, cell-based. The method in brief:
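Rat MSCs treated at 20 μM for 2 days. Whole-cell patch clamp records membrane K+ current under voltage pulses from -30 to 90 mV.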

For data set [8], the system named is PC-12. The data set can be described thus: Induction of neurite outgrowth in rat PC12 cells after 48 hrs. The class given is functional, cell-based.
The test system of data set [9] is Mesenchymal stem cell. The data set can be described thus: Induction of neuronal differentiation in Fisher rat mesenchymal stem cells assessed as change in acetylcholine-induced membrane potential at 20 uM after 2 days by FLIPR. It counts as functional, cell-based. Put shortly:
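Rat MSCs preincubated with 20 μM for 48 h. Membrane potential read with a FLIPR membrane potential dye kit after addition of 10 μM acetylcholine, with untreated cells as reference.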

The test system of data set [10] is PC-12. The data set can be described thus: Induction of neuronal differentiation in rat PC12 cells assessed as increase in neuron specific enolase expression after 48 hrs. It counts as functional, cell-based.
Data set [11] deals with Mesenchymal stem cell. The data set can be described thus: Induction of neuronal differentiation in Fisher rat mesenchymal stem cells assessed as induction of Fbxo2 gene expression after 2 days by quantitative PCR. The class given is functional, cell-based. Put shortly:
(§1)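 MSCs incubated at 10 and 20 μM for 2 days beside a DMSO control. mRNA levels measured by quantitative PCR, three independent runs.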

A short description of data set [12]: Toxicity in Fisher rat mesenchymal stem cells at 20 uM after 2 days. It counts as cell-based. The settings on record: mesenchymal stem cell, 48 h.
Data set [13] relates to Mesenchymal stem cell. The experiment in a line: Induction of neuronal differentiation in Fisher rat mesenchymal stem cells assessed as induction of Chrnb2 gene expression by DNA microarray. It counts as functional, cell-based.
Data set [14] relates to Mesenchymal stem cell. The data set can be described thus: Induction of neuronal differentiation in Fisher rat mesenchymal stem cells assessed as induction of Sizn1 gene expression after 2 days by quantitative PCR. It counts as functional, cell-based. The method in brief: as §1
The test system of data set [15] is Mesenchymal stem cell. The data set can be described thus: Induction of neuronal differentiation in Fisher rat mesenchymal stem cells assessed as increase in neuron specific enolase expression after 2 days. It counts as functional, cell-based. Put shortly: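 Rat bone marrow MSCs treated over a time course. Neuron-specific enolase protein followed alongside β-III tubulin. More than three independent experiments.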

Data set [16] deals with Mesenchymal stem cell. The data set can be described thus: Induction of astroglial differentiation in Fisher rat mesenchymal stem cells assessed as GFAP level at 20 uM after 2 days by Western blot. It counts as functional, cell-based. The method in brief: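 Rat bone marrow MSCs exposed to 20 μM for 48 h. GFAP, the astroglial marker, detected by Western blot.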
In general terms: Immunoblotting shows a protein as a band on a membrane.

Data set [17] has as its system Mesenchymal stem cell. The experiment in a line: Induction of neuronal differentiation in Fisher rat mesenchymal stem cells assessed as induction of cholinergic receptor gene expression after 2 days by quantitative PCR. The class given is functional, cell-based. Put shortly: as §1

On to `O=C(NO)c1ccc2[nH]c(=O)c(CCCc3ccccc3)nc2c1`, for which the Activity result is “Dose-dependent effect” in the data set on Mesenchymal stem cell [1]; above 95% in data set [5]; “Dose-dependent effect” in the data set on Mesenchymal stem cell [11]; “Non-toxic” in [12]; “Dose-dependent effect” in the data set on Mesenchymal stem cell [14]; “Dose-dependent effect” in the data set on Mesenchymal stem cell [15]. Also, the Activity entry in the data set with Mesenchymal stem cell [17] was “Dose-dependent effect”. Moreover, the result in the data set on Mesenchymal stem cell [2], with Mesenchymal stem cell [3], with PC-12 [4], in the data set on Mesenchymal stem cell [6], in the data set on Mesenchymal stem cell [7] and with PC-12 [8] was Active. The result in the data set on Mesenchymal stem cell [9], in the data set on PC-12 [10] and in the data set with Mesenchymal stem cell [13] was Active. Moreover, in the data set with Mesenchymal stem cell [16], the result was inactive.

As to `COC(=O)c1ccc2nc(CCCc3ccccc3)c(=O)[nH]c2c1`, in the data set with Mesenchymal stem cell [6], the result was inactive.

For `COC(=O)c1ccc2[nH]c(=O)c(CCCc3ccccc3)nc2c1`, the result in the data set with Mesenchymal stem cell [6] was inactive.

Consider `O=C(NO)c1ccc2nc(CCCc3ccccc3)c(=O)[nH]c2c1`, for which, in the data set with Mesenchymal stem cell [6], the result was inactive.

As for `O=C(NOC1CCCCO1)c1ccc2nc(CCCc3ccccc3)c(=O)[nH]c2c1` (configuration not stated), the outcome with Mesenchymal stem cell [6] was inactive.

For `O=C(NOC1CCCCO1)c1ccc2[nH]c(=O)c(CCCc3ccccc3)nc2c1` (configuration not stated), the result in the data set on Mesenchymal stem cell [6] was inactive.
